The source made the active and inactive calls. The rule behind the calls is not given here.
Columns and labels:
[1] = Inhibit growth of KB cells by 50%; format: functional, cell-based; details: Homo sapiens
P388 [2] = assay: Tested in vivo for the antitumor activity against P388 in mice after intraperitoneal administration of 100 mg/kg dose; T/C= treated/control; format: functional, Mus musculus
FM3A [3] = assay: Ability to induce dNTP pool imbalance at 41 uM dose was tested; significant imbalance in the intracellular dNTP pool in FM3A cells; format: functional, cell-based; details: Mus musculus
FM3A [4] = assay: Inhibit growth of FM3A cells by 50%; format: functional, cell-based; details: Mus musculus
Summary of the method: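 FM3A cells were grown in ES medium with 2% heat-inactivated FBS at 37 °C under 5% CO2, seeded at about 5 × 10^4 cells/mL, and exposed to a range of drug concentrations. Cells were counted electronically after 48 h. IC50 is the concentration that reduces growth rate by 50% of control.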

P388 [5] = assay: Compound was tested in vivo for the antitumor activity against P388 in mice after intraperitoneal administration of 3.1 mg/kg dose; T/C= treated/control; format: functional, Mus musculus
P388 [6] = assay: Compound was tested in vivo for the antitumor activity against P388 leukemia cells in mice after intraperitoneal administration of 12.5 mg/kg dose; T/C= treated/control
P388 [7] = assay: Compound was tested in vivo for the antitumor activity against P388 in mice after intraperitoneal administration of 6.3 mg/kg dose; T/C= treated/control; format: functional, Mus musculus
P388 [8] = details: Mus musculus
P388 [9] = assay: Tested in vivo for the antitumor activity against P388 in mice after intraperitoneal administration of 200 mg/kg dose; T/C= treated/control; format: functional, Mus musculus
FM3A [10] = assay: Compound''s ability to induce dNTP pool imbalance at 6.1 uM dose was tested; significant imbalance in the intracellular dNTP pool in FM3A cells; format: functional, cell-based; details: Mus musculus
P388 [11] = assay: Tested in vivo for the antitumor activity against P388 leukemia cells in mice after intraperitoneal administration of 400 mg/kg dose; T/C= treated/control; format: functional, Mus musculus
P388 [12] = assay: Compound was tested in vivo for the antitumor activity against P388 in mice after intraperitoneal administration of 2.5 mg/kg dose; T/C= treated/control; format: functional, Mus musculus
P388 [13] = assay: Compound was tested in vivo for the antitumor activity against P388 leukemia cells in mice after intraperitoneal administration of 5 mg/kg dose; T/C= treated/control; format: functional, Mus musculus
P388 [14] = assay: Compound was tested in vivo for the antitumor activity against P388 in mice after intraperitoneal administration of 0.6 mg/kg dose; T/C= treated/control; format: functional, Mus musculus
FM3A [15] = assay: Ability to induce dNTP pool imbalance at 9.0 uM dose was tested; significant imbalance in the intracellular dNTP pool in FM3A cells; details: Mus musculus
P388 [16] = assay: Compound was tested in vivo for the antitumor activity against P388 in mice after intraperitoneal administration of 25 mg/kg dose; T/C= treated/control; format: functional, Mus musculus
P388 [17] = assay: Compound was tested in vivo for the antitumor activity against P388 in mice after intraperitoneal administration of 50 mg/kg dose; T/C= treated/control; format: functional, Mus musculus
P388 [18] = assay: Compound was tested in vivo for the antitumor activity against P388 leukemia cells in mice after intraperitoneal administration of 100 mg/kg dose; T/C= treated/control; format: functional, Mus musculus
P388 [19] = assay: Compound was tested in vivo for the antitumor activity against P388 in mice after intraperitoneal administration of 10 mg/kg dose; T/C= treated/control; format: functional, Mus musculus
FM3A [20] = assay: Ability to induce dNTP pool imbalance at 3.5 uM dose was tested; significant imbalance in the intracellular dNTP pool in FM3A cells; details: Mus musculus
P388 [21] = assay: Compound was tested in vivo for the antitumor activity against P388 in mice after intraperitoneal administration of 20 mg/kg dose; T/C= treated/control; format: functional, Mus musculus
P388 [22] = assay: Compound was tested in vivo for the antitumor activity against P388 leukemia cells in mice after intraperitoneal administration of 40 mg/kg dose; T/C= treated/control; format: functional, Mus musculus
FM3A [23] = assay: Ability to induce dNTP pool imbalance at 15.0 uM dose was tested; significant imbalance in the intracellular dNTP pool in FM3A cells; details: Mus musculus
P388 [24] = assay: Compound was tested in vivo for the antitumor activity against P388 leukemia cells in mice after intraperitoneal administration of 25 mg/kg dose; T/C= treated/control; format: functional, Mus musculus
P388 [25] = assay: Compound was tested in vivo for the antitumor activity against P388 in mice after intraperitoneal administration of 12.5 mg/kg dose; T/C= treated/control; format: functional, Mus musculus
FM3A [26] = assay: Ability to induce dNTP pool imbalance at 7.9 uM dose was tested; significant imbalance in the intracellular dNTP pool in FM3A cells; details: Mus musculus
FM3A [27] = assay: Ability to induce dNTP pool imbalance at 16.4 uM dose was tested; significant imbalance in the intracellular dNTP pool in FM3A cells; details: Mus musculus
P388 [28] = assay: Compound was tested in vivo for the antitumor activity against P388 in mice after intraperitoneal administration of 400 mg/kg dose; T/C= treated/control; format: functional, Mus musculus
FM3A [29] = assay: Ability to induce dNTP pool imbalance at 7.3 uM dose was tested; significant imbalance in the intracellular dNTP pool in FM3A cells; details: Mus musculus

SMILES	IC50 [1] [µM]	T/C (P388 [2]) [%]	Imbalance (FM3A [3])	IC50 (FM3A [4]) [µM]	T/C (P388 [9]) [%]	T/C (P388 [11]) [%]	also measured
Oc1cccc2cccnc12 [OXYQUINOLINE]	< 2.1	92	significant imbalance in the intracellular dNTP pool in FM3A cells	2.1	–	–	–
COc1ccc(C(c2ccc3cccnc3c2O)c2ccc3cccnc3c2O)cc1	< 0.7	–	significant imbalance in the intracellular dNTP pool in FM3A cells	0.01	–	–	T/C (P388 [5]): 111%; T/C (P388 [6]): 164%; T/C (P388 [7]): 128%
COc1ccc(C(c2oc(CO)cc(=O)c2O)c2oc(CO)cc(=O)c2O)cc1	> 249	–	–	> 249	–	–	T/C (P388 [8]): inactive
CCOC(c1ccc(OC)cc1)c1ccc(C(C)C)cc(=O)c1O (stereo not given)	1.6	–	–	1.1	140	140	Imbalance (FM3A [10]): significant imbalance in the intracellular dNTP pool in FM3A cells
CC(C)c1cccc(=O)c(O)c1 [HINOKITIOL]	3.5	–	significant imbalance in the intracellular dNTP pool in FM3A cells	1.1	–	–	T/C (P388 [11]; Mus musculus): inactive
CC(C)c1ccc(CCCCCCCCc2ccc(C(C)C)cc(=O)c2O)c(O)c(=O)c1	4.3	107	significant imbalance in the intracellular dNTP pool in FM3A cells	0.9	110	110	–
COc1ccc(C(c2ccc(C(C)C)cc(=O)c2O)c2ccc(C(C)C)cc(=O)c2O)cc1	1.1	–	–	0.4	–	–	T/C (P388 [12]): 134%; T/C (P388 [13]): 173%; T/C (P388 [14]): 127%; Imbalance (FM3A [15]): significant imbalance in the intracellular dNTP pool in FM3A cells
CC(C)C1=CC(=O)C(=O)/C(=C2/C=CC(C(C)C)=CC(O)=C2O)C=C1	9.5	–	significant imbalance in the intracellular dNTP pool in FM3A cells	3.7	–	–	T/C (P388 [16]): 152%; T/C (P388 [17]): 171%; T/C (P388 [18]): 143%
COc1ccc(C(c2ccc(C(C)C)cc(OC)c2=O)c2ccc(C(C)C)cc(OC)c2=O)cc1	114	–	–	14.1	–	–	T/C (P388 [8]): inactive
CC(C)c1ccc(COCc2ccc(C(C)C)cc(=O)c2O)c(O)c(=O)c1	6.2	–	–	0.08	–	–	T/C (P388 [19]): 164%; Imbalance (FM3A [20]): significant imbalance in the intracellular dNTP pool in FM3A cells; T/C (P388 [21]): 186%; T/C (P388 [22]): 156%
CC(C)c1ccc(CCc2ccc(C(C)C)cc(=O)c2O)c(O)c(=O)c1	8	–	–	1.2	–	–	T/C (P388 [16]): 150%; T/C (P388 [18]): 165%; Imbalance (FM3A [23]): significant imbalance in the intracellular dNTP pool in FM3A cells; T/C (P388 [7]): 121%
CC(C)c1ccc(Cc2ccc(C(C)C)cc(=O)c2O)c(O)c(=O)c1	< 0.9	–	–	1	–	–	T/C (P388 [24]): 123%; T/C (P388 [25]): 152%; Imbalance (FM3A [26]): significant imbalance in the intracellular dNTP pool in FM3A cells; T/C (P388 [7]): 137%
CC(C)c1ccc(SCCSc2ccc(C(C)C)cc(=O)c2O)c(O)c(=O)c1	1.6	151	–	4.8	171	80	Imbalance (FM3A [27]): significant imbalance in the intracellular dNTP pool in FM3A cells
CC(C)c1ccc(CCCCCCCCCCCCc2ccc(C(C)C)cc(=O)c2O)c(O)c(=O)c1	27.3	106	significant imbalance in the intracellular dNTP pool in FM3A cells	1.3	107	–	T/C (P388 [28]): 105%
CC(C)c1ccc(SCCCSc2ccc(C(C)C)cc(=O)c2O)c(O)c(=O)c1	1.6	93	–	–	131	169	–
CC(C)c1ccc(CCCCCCc2ccc(C(C)C)cc(=O)c2O)c(O)c(=O)c1	1.5	128	–	0.9	80	70	T/C (P388 [16]): 110%; T/C (P388 [17]): 137%; Imbalance (FM3A [29]): significant imbalance in the intracellular dNTP pool in FM3A cells

Source: ChEMBL document CHEMBL1126143, “Synthesis and antitumor activity of tropolone derivatives. 7. Bistropolones containing connecting methylene chains” (J Med Chem, 1992)
